The test system of data set [1] is MCF7. As to the kind of experiment: Photorelease activity in human MCF7 cells assessed as 3-bromo-2-(4-carbamimidoylphenyl)-1H-indole-6-carboxamidine release by measuring bright cyan fluorescence in nucleus at 3 uM incubated for 1 hr followed by illumination with 1.6 J/cm^2 for 10 mins by DAPI filter based analysis. The format is ADME, cell-based. The settings on record: mcf7, 1.167 h, time 70 min. Summed up:
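MCF7 cells given compound (3 μM) for 1 h, washed once with PBS, imaged. DAPI filter set (ex 350–405, em 415–470 nm) used for Br-DAPI cyan signal; EGFP filter set (ex 450–495, em 500–550 nm) used for WinterGreen green signal. Cells imaged dark, then after 480 nm illumination (10 min, 1.6 J cm⁻²).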

Data set [2] is described as follows: Aqueous stability of the compound in PBS at pH 7.4 assessed as hydrolysis of carbamate to release 3-bromo-2-(4-carbamimidoylphenyl)-1H-indole-6-carboxamidine at 0.8 uM incubated for 3 hrs by fluorescence based analysis. The class given is physicochemical. As to conditions: buffer, pH 7.4, 3 h.
Data set [3] can be described thus: Induction of ROS production in PBS at pH 7.4 at 1 uM irradiated with 480 nm 2.3 J/cm^2 light for 15 mins with 2-photon irradiation by DCFH2-DA probe based analysis. The format is functional.
Data set [4] deals with MCF7. The data set can be described thus: Photocytotoxicity against human MCF7 cells assessed as reduction in cell viability incubated for 1 hr under dark condition followed by washout and measured after 24 hrs by MTT assay. The format is functional. Summed up:
(§1)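 Cells (MCF7, A549, HeLa) incubated 1 h with compound (BB probes 0–32 μM, Br-DAPI 0–64 μM) and washed once. Light arms: 480 nm (15 min, 2.3 J cm⁻²) with or without UV (5 min, 8.0 J cm⁻²), or UV only; dark controls unilluminated. Cells kept overnight in growth medium, then MTT read 24 h post-treatment. CC50 taken relative to untreated cells. n = 3.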
(Tetrazolium dyes change colour on reduction, which living cells bring about.)

A short description of data set [5]: Drug localization in mitochondria of human MCF7 cells assessed as increase in bright green fluorescence of wintergreen excitation at 2 uM incubated for 1 hr in dark by Mitotracker green dye based analysis. The class given is ADME. The settings on record: mcf7, 1 h.
Data set [6] in a line: Photorelease ability in PBS at pH 7.4 assessed as 3-bromo-2-(4-carbamimidoylphenyl)-1H-indole-6-carboxamidine release by measuring change in emission spectra at 1 uM incubated in presence of CT-DNA and irradiated with 3.1 J/cm^2 mercury lamp light for 20 mins. The format is functional.
Data set [7] concerns MCF7. As to the kind of experiment: Photocytotoxicity against human MCF7 cells assessed as cell death by measuring increase in green fluorescence at 4 uM incubated for 1 hr followed by washout and irradiated with 480 nm 2.3 J/cm^2 light for 15 mins with 48 J 780 nm 2P laser light for 30 seconds by cell viability imaging kit based assay. The class given is functional. Summed up: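 MCF7 cells given compound at 4 μM. Illuminated with 480 nm light (15 min, 2.3 J cm⁻²) plus 780 nm two-photon laser (30 s, 48 J). Stained 2 h later with a live/dead imaging kit: green dead-cell stain (EGFP filter), blue total-cell stain (DAPI filter). n = 3.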

For data set [8], the system named is Calf thymus DNA. As to the kind of experiment: Binding affinity to calf thymus DNA assessed as reduction in absorbance spectra at 20 uM by fluorescence based analysis. The format is nucleic-acid assay. As to conditions: Bos taurus.
Data set [9] in a line: Drug localization in cytosol of human MCF7 cells assessed as increase in bright green fluorescence of wintergreen excitation at 2 uM incubated for 1 hr in dark by EGFP filter based analysis. The class given is ADME, subcellular.
The test system of data set [10] is Calf thymus DNA. The data set can be described thus: Binding affinity to calf thymus DNA assessed as red shift in absorbance spectra at 20 uM by fluorescence based analysis. As to conditions: Bos taurus. The format is nucleic-acid assay.
In data set [11] the test system is MCF7. The data set can be described thus: Induction of ROS production in human MCF7 cells at 2 uM incubated for 1 hr in dark followed by irradiation with 480 nm 2.3 J/cm^2 light for 15 mins with 8 J/cm^2 UV irradiation for 5 mins by DCFH2-DA probe based analysis. The class given is functional, cell-based. As to conditions: time 80.0 min. Summed up: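 MCF7 cells incubated with compound (2 μM) 1 h in the dark, washed, loaded with 10 μM DCFH2DA for 30 min, washed. DCF green fluorescence imaged after 480 nm illumination (15 min, 2.3 J cm⁻²), then after added 365 nm UV (5 min, 8.0 J cm⁻²). Mean fluorescence intensity quantified.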

Data set [12] is described as follows: Induction of ROS production in PBS at pH 7.4 at 1 uM irradiated with 480 nm 2.3 J/cm^2 light for 15 mins with 8 J/cm^2 UV irradiation for 5 mins by DCFH2-DA probe based analysis. As to conditions: time 20.0 min. The format is functional.
Data set [13] has as its system MCF7. As to the kind of experiment: Induction of DNA damage in human MCF7 cells assessed as double strand breaks by measuring pink foci formation in nucleus at 3 uM incubated for 2 hrs followed by irradiation with 480 nm 2.3 J/cm^2 light for 15 mins with 8 J/cm^2 UV irradiation for 5 mins by gammaH2A.X antibody/Alexa 488/DAPI staining based fluorescence analysis. The class given is functional, cell-based. Summed up:
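MCF7 cells treated with compound at 3 μM, then illuminated with 480 nm (15 min, 2.3 J cm⁻²) plus UV (5 min, 8.0 J cm⁻²), or with UV alone. Left 2 h, fixed, stained with Alexa 488-tagged γH2AX antibody and DAPI counterstain. Nuclear foci imaged.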

Data set [14] has as its system MCF7. As to the kind of experiment: Photocytotoxicity against human MCF7 cells cultured as […] spheroids assessed as fold reduction in diameter of tumor spheroid size at 10 uM incubated for 1 hr followed by washout and irradiation with 480 nm 2.3 J/cm^2 light for 15 mins with 8 J/cm^2 UV irradiation for 5 mins and incubated overnight by cell viability imaging kit based assay. The format is functional. Summed up:
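MCF7 spheroids (~300 μm) grown in ultralow-attachment plates. Compound added to medium at 10 μM final for 1 h, then illuminated: 480 nm (15 min, 2.3 J cm⁻²), 480 nm plus UV (5 min, 8.0 J cm⁻²), or UV only. After overnight incubation, stained with a live/dead imaging kit; dead-cell green mean intensity and spheroid diameter assessed.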

The nature of data set [15]: Stability of compound in human A549 cells assessed as esterase-mediated 3-bromo-2-(4-carbamimidoylphenyl)-1H-indole-6-carboxamidine release by measuring cyan fluorescence at 2 uM incubated for 1 hr followed by compound washout and further incubated for 1 hr on heated microscopic stage by DAPI filter based fluorescence analysis. The settings on record: a549, 1 h. The class given is ADME, cell-based. Summed up:
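Cells incubated with compound (2 μM) for 1 h, washed once with PBS, then kept a further 1 h in the dark on a heated microscope stage. Nuclear cyan fluorescence imaged with the DAPI filter set at 0 h and 2 h time points.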

The test system of data set [16] is MCF7. The data set can be described thus: Photocytotoxicity against human MCF7 cells assessed as reduction in cell viability incubated for 1 hr followed by washout and irradiation with 480 nm 2.3 J/cm^2 light for 15 mins and measured after 24 hrs by MTT assay. The class given is functional. The settings on record: MCF7, light or radiation study. Summed up:
as §1

The nature of data set [17]: Photorelease activity in PBS at pH 7.4 assessed as 3-bromo-2-(4-carbamimidoylphenyl)-1H-indole-6-carboxamidine release by measuring time at when peak observed at 50 uM in presence of CT-DNA illuminated with 3.1 J/cm^2 480 nm illumination for 20 mins by RP-HPLC analysis. The class given is functional. Summed up: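 Samples at 50 μM in PBS pH 7.4 were either kept 3 h at 37 °C in the dark or illuminated 20 min at 480 nm (450–495 nm filter, 3.1 J cm⁻²). Analysed by RP-HPLC on a C18 analytical column with absorbance at 345 nm; retention times recorded. n = 2 independent samples.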

Active and inactive are the calls of the source. The rule behind the calls is not given here. Bounds are passed on as bounds.

Usually CC50 stands for the concentration at which the toxic effect on the cells reaches its halfway point.

On to `CC1=CC(C)=[N+]2C1=C(COC(=O)/N=C(\N)c1ccc3c(Br)c(-c4ccc(C(=N)N)cc4)[nH]c3c1)c1c(C)cc(C)n1[B-]2(C)C`, for which the figures for the Drug metabolism result (in the data set on MCF7 [1]; in data set [6]) were “Metabolite_Detected” and “Metabolite detected”, respectively. Moreover, the Stability result in data set [2] and in [15] was “Stable” each time. In addition, the outcome (in data set [3]; in the data set with MCF7 [7]; in the data set with Calf thymus DNA [8]; with Calf thymus DNA [10]; in the data set on MCF7 [11]; in data set [12]) was Active. Further, the outcome with MCF7 [13] was Active. Besides, the values for the CC50 with MCF7 [4] and in the data set on MCF7 [16] were more than 10 µM and 4 µM, respectively. Moreover, the Drug uptake result in [5] and in [9] was “Active” each time. The “fold change (FC)” value with MCF7 [14] was found to be 5. The TIME in data set [17] worked out at 0.533 h.

Source of the values: ChEMBL document CHEMBL5150073, “Photocaged DNA-Binding Photosensitizer Enables Photocontrol of Nuclear Entry for Dual-Targeted Photodynamic Therapy” (J Med Chem, 2022).
